Experimental data from different studies.
Each line is one published result; the experiments were not run side by side.
ADRA2A: Alpha-2A adrenergic receptor (ADRA2A, Homo sapiens, UniProt P08913)
OPRD1: Delta-type opioid receptor (OPRD1, Homo sapiens, UniProt P41143)
HTR3A: 5-hydroxytryptamine receptor 3A (HTR3A, Homo sapiens, UniProt P46098)
OGT: UDP-N-acetylglucosamine--peptide N-acetylglucosaminyltransferase 110 kDa subunit (OGT, Homo sapiens, UniProt O15294)

Compound | target | test | test system | setting | IC50 [µM]
CCN(CC)C(=O)C1CN2CCc3cc(OC)c(OC)cc3C2CC1OC(C)=O (stereo not shown) | ADRA2A | ligand displacement, radioligand |  |  | 0.825
CCCCCCCCC[C@@H]1CC(=O)NCC(=O)N[C@H](Cc2ccc(O)cc2)C(=O)NCC(=O)N[C@@H](Cc2ccccc2)C(=O)O1 | OPRD1 | ligand displacement, radioligand |  |  | 38
CC(C)[C@H](CNCc1ccccc1)N1CCN(CCC2CC3CCC2C3)[C@@H](Cc2ccccc2)C1 (stereo partly shown) | OPRD1 | cell-free assay |  |  | > 10
Cc1cn([C@H]2CC[C@@H](OC(C(=O)O)C(=O)O)C2)c(=O)[nH]c1=O | Gag-Pol polyprotein, reverse transcriptase (gag-pol, Human immunodeficiency virus 1, UniProt P03366) | enzyme activity, inhibitor, radiometric |  |  | > 640
CN1CCN(C2=Nc3ccccc3Oc3ccc(Cl)cc32)CC1 | HTR3A | ligand displacement, radioligand |  |  | 0.377
CCOC(=O)c1cncn1[C@H](C)c1ccc(C2(C(F)(F)F)N=N2)cc1 | HTR3A | ion current, two-electrode voltage clamp |  | oocytes | 9
CC[C@H](C)[C@H](NC(=O)[C@H](CO)NC(=O)[C@H](Cc1ccc(O)cc1)NC(=O)[C@H](CCCCN)NC(=O)[C@@H]1CCCN1C(=O)[C@H](CCSC)NC(=O)[C@H](Cc1ccccc1)NC(=O)[C@H](CCSC)NC(=O)[C@@H](NC(=O)[C@@H]1CCCN1C(=O)[C@H](Cc1ccccc1)NC(=O)[C@H](CC(=O)O)NC(=O)CN)C(C)C)C(=O)N[C@H](C(=O)N[C@@H](Cc1ccccc1)C(=O)N[C@@H](CCCCN)C(=O)N[C@@H](CCCCN)C(=O)O)[C@@H](C)CC | OGT | enzyme activity, inhibitor, fluorescence |  |  | 16
Cc1cc(C)nc(Nc2ncc(C(=O)NCCc3c(C)[nH]c4ccccc34)cn2)c1 | Cytochrome P450 2C19 (CYP2C19, Homo sapiens, UniProt P33261) | enzyme activity, inhibitor | human, liver microsomes |  | 11
CN1CCC(=C2c3ccccc3CCc3sccc32)CC1 | ADRA2A | calcium signal, antagonist |  |  | 7.25
CNC[C@@H](Cc1ccc(O)cc1)N1CCN(CCc2cccc(C)c2)[C@@H](C(C)C)C1 | OPRD1 | cell-free assay |  |  | > 10
CC(CCc1ccccc1)NC(C)C(O)c1ccc(O)cc1 (stereo not shown) | ADRA2A | ligand displacement, radioligand |  |  | 9.39
CCC[C@H](CNC)NC[C@@H](CCC)NCC1CCC(C)CC1 (stereo partly shown) | OPRD1 | cell-free assay |  |  | > 10
O=c1c(O)c(-c2ccc(O[C@@H]3O[C@H](CO)[C@@H](O)[C@H](O)[C@H]3O)c(O)c2)oc2cc(O)cc(O)c12 | Carbonic anhydrase 2 (CA2, Homo sapiens, UniProt P00918) | enzyme activity, inhibitor, absorbance |  |  | 0.0194
CNC[C@@H](Cc1ccc(O)cc1)N1CCN(CCC2CC3CCC2C3)CC1 (stereo partly shown) | OPRD1 | cell-free assay |  |  | > 10
C[C@@H](NC(=O)[C@@H](N)Cc1ccc(O)cc1)C(=O)NCC(=O)N[C@H](CC(=O)NNC(=O)C[C@H](Cc1ccccc1)NC(=O)CNC(=O)[C@@H](C)NC(=O)[C@@H](N)Cc1ccc(O)cc1)Cc1ccccc1 | OPRD1 | ligand displacement, radioligand |  |  | 0.00145
CNC[C@H](Cc1ccc(O)cc1)NC[C@H](Cc1ccc(O)cc1)NCC1CCCCCC1 | OPRD1 | cell-free assay |  |  | > 10
CC[C@H](C)[C@H](NC(=O)[C@H](CO)NC(=O)[C@H](Cc1ccc(O)cc1)NC(=O)[C@H](CCCCN)NC(=O)[C@@H]1CCCN1C(=O)[C@H](CCSC)NC(=O)[C@H](Cc1ccccc1)NC(=O)[C@H](CCSC)NC(=O)[C@@H](NC(=O)[C@@H]1CCCN1C(=O)[C@H](Cc1ccccc1)NC(=O)[C@H](CC(=O)O)NC(=O)CNC(=O)[C@H](CCCCN)NC(=O)[C@@H](N)CCCCN)C(C)C)C(=O)N[C@H](C(=O)N[C@@H](Cc1ccccc1)C(=O)O)[C@@H](C)CC | OGT | enzyme activity, inhibitor, fluorescence |  |  | 5.3
CC(C)[C@@H]1CN([C@@H](CNCc2ccccc2)C(C)C)CCN1CCc1ccccc1 | OPRD1 | cell-free assay |  |  | > 10
CC(C)Cc1ccc([C@H](C)C(=O)O)cc1 | Histone acetyltransferase p300 (EP300, Homo sapiens, UniProt Q09472) | enzyme activity, inhibitor, mobility shift |  |  | ~6000
